From ChEMBL document CHEMBL4330148, “Discovery and Characterization of Cyclic and Acyclic Trypsin Inhibitors from Momordica dioica” (J Nat Prod, 2019)
Calls of active or inactive are those of the source. The rule behind the calls is not given here. Bridge positions count the residues as written; N and C are the ends. Peptide text beside a SMILES is read from it.

Assays:
[1] = species on record: Bos taurus; experiment: Inhibition of bovine pancreatic trypsin at 0.1 to 100 uM preincubated for 30 mins followed by L-BAPNA substrate addition and measured after 10 mins
Method in brief: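 Bovine pancreatic trypsin was dissolved in 1 mM HCl and diluted to 0.45 mg/mL in 50 mM Tris, 20 mM CaCl2, pH 8.2. Peptides (1 mM stock, eight-point 2-fold dilutions) were preincubated with trypsin for 30 min at 37 °C. L-BAPNA (0.435 mg/mL, 1% DMSO) was added for 10 min at room temperature, the reaction was stopped with 30% HOAc, and A410 was read. MCoTI-II was the reference inhibitor. Triplicate.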

[2] = Drug metabolism in 100% human serum at 30 uM up to 4 hrs by RP-HPLC analysis; format: ADME, cell-free
[3] = Cytotoxicity against Spodoptera frugiperda Sf9 cells after 3 hrs by MTT assay; details: sf9, 3 h
[4] = tested on: PC-3; experiment: Cytotoxicity against human PC3 cells after 24 hrs by MTT assay; format: cell-based; details: pc-3, 24 h
Method in brief: (§1)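 HT-29, MCF7 and PC-3 cells were grown in DMEM with 10% FBS and 1% penicillin–streptomycin at 37 °C under 5% CO2. They were seeded at 2000 cells/well and grown 24 h. Peptides were added in triplicate at final concentrations of 0.05–100 μM for 24 h. 1% Triton X-100 and medium alone served as controls. MTT (5 mg/mL in PBS) was added for 4 h, formazan was dissolved in DMSO, and absorbance was read at 570 nm.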

[5] = Stability in 100% human serum at 30 uM after 24 hrs by RP-HPLC analysis; format: ADME, cell-free
[6] = tested on: MCF7; experiment: Cytotoxicity against human MCF7 cells after 24 hrs by MTT assay; format: cell-based; details: mcf7, 24 h; method in brief: as §1
[7] = tested on: HT-29; experiment: Cytotoxicity against human HT-29 cells after 24 hrs by MTT assay; format: cell-based; details: ht-29, 24 h; method in brief: as §1

inhibition [1] | Drug metabolism [2] | Stability [5] | Compound | Activity [3] | Activity [4] | Activity [6] | Activity [7]
Active |  | Stable | CC[C@H](C)[C@@H]1NC(=O)[C@H](CCCNC(=N)N)NC(=O)[C@@H]2CCCN2C(=O)[C@@H]2CSSC[C@@H]3NC(=O)[C@H](C)NC(=O)CNC(=O)[C@@H]4CCCN4C(=O)[C@@H]4CSSC[C@H](NC(=O)[C@H](Cc5ccc(O)cc5)NC(=O)CNC(=O)[C@H](CC(N)=O)NC(=O)CNC(=O)[C@H](CCCNC(=N)N)NC(=O)[C@H](CSSC[C@H](NC(=O)[C@H](CCCCN)NC(=O)[C@H](CCCCN)NC(=O)[C@H](CC(C)C)NC1=O)C(=O)N[C@@H](CCCNC(=N)N)C(=O)N[C@@H](CCCNC(=N)N)C(=O)N[C@@H](CC(=O)O)C(=O)N[C@@H](CO)C(=O)N[C@@H](CC(=O)O)C(=O)N4)NC(=O)[C@H](C(C)C)NC3=O)C(=O)NCC(=O)N[C@@H](CO)C(=O)NCC(=O)N[C@@H](CO)C(=O)N[C@@H](CC(=O)O)C(=O)NCC(=O)NCC(=O)N[C@@H](C)C(=O)N2 | Non-Toxic | Non-Toxic | Non-Toxic | Non-Toxic
Active |  | Stable | CC[C@H](C)[C@@H]1NC(=O)[C@@H]2CSSC[C@@H]3NC(=O)[C@H](C)NC(=O)CNC(=O)CNC(=O)[C@H](CC(=O)O)NC(=O)[C@H](CO)NC(=O)CNC(=O)[C@H](CO)NC(=O)CNC(=O)[C@@H]4CSSC[C@H](NC(=O)[C@H](CC(=O)O)NC(=O)[C@H](CO)NC(=O)[C@H](CC(=O)O)NC(=O)[C@H](CCCNC(=N)N)NC(=O)[C@H](CCCNC(=N)N)NC(=O)[C@H](CSSC[C@H](NC1=O)C(=O)N[C@@H](CCCNC(=N)N)C(=O)NCC(=O)N[C@@H](CC(N)=O)C(=O)NCC(=O)N[C@@H](Cc1ccc(O)cc1)C(=O)N4)NC(=O)[C@H](CCCNC(=N)N)NC(=O)[C@H](CCC(N)=O)NC(=O)[C@H](CC(C)C)NC(=O)[C@H]([C@@H](C)CC)NC(=O)[C@H](CCCCN)NC(=O)[C@@H]1CCCN1C3=O)C(=O)N1CCC[C@H]1C(=O)NCC(=O)N[C@@H](C)C(=O)N2 (cyclo(ACICRGNGYCGSGSDGGACPKILQRCRRDSDCPG); disulfide 2-19, 4-26, 10-32) | Non-Toxic | Non-Toxic | Non-Toxic | Non-Toxic
Active |  | Stable | CC[C@H](C)[C@@H]1NC(=O)[C@@H]2CSSC[C@@H]3NC(=O)[C@H](C)NC(=O)CNC(=O)CNC(=O)[C@H](CC(=O)O)NC(=O)[C@H](CO)NC(=O)CNC(=O)[C@H](CO)NC(=O)CNC(=O)[C@@H]4CSSC[C@H](NC(=O)[C@H](CC(=O)O)NC(=O)[C@H](CO)NC(=O)[C@H](CC(=O)O)NC(=O)[C@H](CCCNC(=N)N)NC(=O)[C@H](CCCNC(=N)N)NC(=O)[C@H](CSSC[C@H](NC1=O)C(=O)N[C@@H](CCC(N)=O)C(=O)NCC(=O)N[C@@H](CC(N)=O)C(=O)NCC(=O)N[C@@H](Cc1ccc(O)cc1)C(=O)N4)NC(=O)[C@H](CCCCN)NC(=O)[C@H](CCCCN)NC(=O)[C@H](CC(C)C)NC(=O)[C@H]([C@@H](C)CC)NC(=O)[C@H](CCCNC(=N)N)NC(=O)[C@@H]1CCCN1C3=O)C(=O)N1CCC[C@H]1C(=O)N[C@@H](CO)C(=O)N[C@@H](C)C(=O)N2 | Non-Toxic | Non-Toxic | Non-Toxic | Non-Toxic
 |  | Stable | CC[C@H](C)[C@@H]1NC(=O)[C@H](CCCCN)NC(=O)[C@@H]2CCCN2C(=O)[C@@H]2CSSC[C@@H]3NC(=O)[C@H](C)NC(=O)CNC(=O)[C@@H]4CCCN4C(=O)[C@@H]4CSSC[C@H](NC(=O)[C@H](Cc5ccc(O)cc5)NC(=O)CNC(=O)[C@H](CC(N)=O)NC(=O)CNC(=O)[C@H](CCC(N)=O)NC(=O)[C@H](CSSC[C@H](NC(=O)[C@H](CCCCN)NC(=O)[C@H](CCC(N)=O)NC(=O)[C@H](CC(C)C)NC1=O)C(=O)N[C@@H](CCCNC(=N)N)C(=O)N[C@@H](CCCNC(=N)N)C(=O)N[C@@H](CC(=O)O)C(=O)N[C@@H](CO)C(=O)N[C@@H](CC(=O)O)C(=O)N4)NC(=O)[C@H](C(C)C)NC3=O)C(=O)NCC(=O)N[C@@H](CO)C(=O)NCC(=O)N[C@@H](CO)C(=O)N[C@@H](CC(=O)O)C(=O)NCC(=O)NCC(=O)N[C@@H](C)C(=O)N2 | Non-Toxic | Non-Toxic | Non-Toxic | Non-Toxic

Second part, the compound before the results:

Compound | inhibition [1] | Drug metabolism [2] | Stability [5] | Activity [3] | Activity [4] | Activity [6] | Activity [7]
CC[C@H](C)[C@@H]1NC(=O)[C@@H]2CSSC[C@H](NC(=O)[C@@H](NC(=O)[C@@H](CCCNC(=N)N)NC(=O)C3CCC(=O)N3)C(C)C)C(=O)N3CCC[C@H]3C(=O)N[C@@H](CCCNC(=N)N)C(=O)N[C@@H]([C@@H](C)CC)C(=O)N[C@@H](CC(C)C)C(=O)N[C@@H](CCCCN)C(=O)N[C@@H](CCCCN)C(=O)N[C@H]3CSSC[C@H](NC1=O)C(=O)N[C@@H](CCC(N)=O)C(=O)NCC(=O)N[C@@H](CC(N)=O)C(=O)NCC(=O)N[C@@H](Cc1ccc(O)cc1)C(=O)N[C@H](C(=O)NCC(N)=O)CSSC[C@H](NC(=O)[C@H](CC(=O)O)NC(=O)[C@H](CO)NC(=O)[C@H](CC(=O)O)NC(=O)[C@H](CCCNC(=N)N)NC(=O)[C@H](CCCNC(=N)N)NC3=O)C(=O)N1CCC[C@H]1C(=O)NCC(=O)N[C@@H](CCC(=O)O)C(=O)N2 (some centres not stated) | Active |  |  |  |  |  | 
H-WQELYQLKY-OH |  | Metabolite_Detected |  |  |  |  | 
CC[C@H](C)[C@@H]1NC(=O)[C@@H]2CSSC[C@H](NC(=O)[C@@H](NC(=O)[C@H](CCCNC(=N)N)NC(=O)[C@@H]3CCC(=O)N3)C(C)C)C(=O)N3CCC[C@H]3C(=O)N[C@@H](CCCNC(=N)N)C(=O)N[C@@H]([C@@H](C)CC)C(=O)N[C@@H](CC(C)C)C(=O)N[C@@H](CCCCN)C(=O)N[C@@H](CCCCN)C(=O)N[C@H]3CSSC[C@H](NC1=O)C(=O)N[C@@H](CCC(N)=O)C(=O)NCC(=O)N[C@@H](CC(N)=O)C(=O)NCC(=O)N[C@@H](Cc1ccc(O)cc1)C(=O)N[C@H](C(=O)NCC(N)=O)CSSC[C@H](NC(=O)[C@H](CC(=O)O)NC(=O)[C@H](CO)NC(=O)[C@H](CC(=O)O)NC(=O)[C@H](CCCNC(=N)N)NC(=O)[C@H](CCCNC(=N)N)NC3=O)C(=O)N1CCC[C@H]1C(=O)NCC(=O)N[C@@H](CCC(=O)O)C(=O)N2 |  |  | Stable | Non-Toxic | Non-Toxic | Non-Toxic | Non-Toxic
CC[C@H](C)[C@@H]1NC(=O)[C@H](CCCNC(=N)N)NC(=O)[C@@H]2CCCN2C(=O)[C@@H]2CSSC[C@@H]3NC(=O)[C@H](C)NC(=O)[C@H](CO)NC(=O)[C@@H]4CCCN4C(=O)[C@@H]4CSSC[C@H](NC(=O)[C@H](Cc5ccc(O)cc5)NC(=O)CNC(=O)[C@H](CC(N)=O)NC(=O)CNC(=O)[C@H](CCC(N)=O)NC(=O)[C@H](CSSC[C@H](NC(=O)[C@H](CCCCN)NC(=O)[C@H](CCC(N)=O)NC(=O)[C@H](CC(C)C)NC1=O)C(=O)N[C@@H](CCCNC(=N)N)C(=O)N[C@@H](CCCNC(=N)N)C(=O)N[C@@H](CC(N)=O)C(=O)N[C@@H](CO)C(=O)N[C@@H](CC(=O)O)C(=O)N4)NC(=O)[C@H](C(C)C)NC3=O)C(=O)NCC(=O)N[C@@H](CO)C(=O)NCC(=O)N[C@@H](CO)C(=O)N[C@H](CC(=O)O)C(=O)NCC(=O)NCC(=O)N[C@@H](C)C(=O)N2 | Active |  |  |  |  |  | 
CC[C@H](C)[C@@H]1NC(=O)[C@H](CCCNC(=N)N)NC(=O)[C@@H]2CCCN2C(=O)[C@@H]2CSSC[C@@H]3NC(=O)[C@H](C)NC(=O)[C@H](CO)NC(=O)[C@@H]4CCCN4C(=O)[C@@H]4CSSC[C@H](NC(=O)[C@H](Cc5ccc(O)cc5)NC(=O)CNC(=O)[C@H](CC(N)=O)NC(=O)CNC(=O)[C@H](CCC(N)=O)NC(=O)[C@H](CSSC[C@H](NC(=O)[C@H](CCCCN)NC(=O)[C@H](CCC(N)=O)NC(=O)[C@H](CC(C)C)NC1=O)C(=O)N[C@@H](CCCNC(=N)N)C(=O)N[C@@H](CCCNC(=N)N)C(=O)N[C@@H](CC(N)=O)C(=O)N[C@@H](CO)C(=O)N[C@@H](CC(=O)O)C(=O)N4)NC(=O)[C@H](C(C)C)NC3=O)C(=O)NCC(=O)N[C@@H](CO)C(=O)NCC(=O)N[C@@H](CO)C(=O)N[C@@H](CC(=O)O)C(=O)NCC(=O)NCC(=O)N[C@@H](C)C(=O)N2 |  |  | Stable | Non-Toxic | Non-Toxic | Non-Toxic | Non-Toxic
CC[C@H](C)[C@@H]1NC(=O)[C@H](CCCCN)NC(=O)[C@@H]2CCCN2C(=O)[C@@H]2CSSC[C@@H]3NC(=O)[C@H](C)NC(=O)CNC(=O)[C@@H]4CCCN4C(=O)[C@@H]4CSSC[C@H](NC(=O)[C@H](Cc5ccc(O)cc5)NC(=O)CNC(=O)[C@H](CC(N)=O)NC(=O)CNC(=O)[C@H](CCC(N)=O)NC(=O)[C@H](CSSC[C@H](NC(=O)[C@H](CCCCN)NC(=O)[C@H](CCC(N)=O)NC(=O)[C@H](CC(C)C)NC1=O)C(=O)N[C@@H](CCCNC(=N)N)C(=O)N[C@@H](CCCNC(=N)N)C(=O)N[C@@H](CC(=O)O)C(=O)N[C@@H](CO)C(=O)N[C@@H](CC(=O)O)C(=O)N4)NC(=O)[C@H](C(C)C)NC3=O)C(=O)NCC(=O)N[C@@H](CO)C(=O)NCC(=O)N[C@@H](CO)C(=O)N[C@H](CC(=O)O)C(=O)NCC(=O)NCC(=O)N[C@@H](C)C(=O)N2 | Active |  |  |  |  |  | 
